CSC inhib: cancer stem cell viability inhibitors, primary screen, luminescence | 1.1% of 300,000 active | cancer stem cell-like cells viability | AID 2717, 2010 | inhibition, % at 7.5 µM; in the data active = inhibition above about 75%; tested in HMLE shEcad cells
ANO1 activ: TMEM16A chloride channel activators or potentiators, primary screen, cell-based, HTS; Anoctamin-1 (Mus musculus), Q8BHY3; HEK293 TMEM16A/YFP-H148Q/I152L, iodide quench fluorescence; stronger effect = lower value; B-score at 10 µM; 0.3% of 340,000 active; AID 623877, 2012;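 active = fluorescence-ratio B-score plate-corrected deviation score at least 3 library SD below zero, with starting fluorescence score within 5 deviations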;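 note: channel opened by trigger with iodide after compound preincubation; score built on the fluorescence ratio of max minus min over baseline; more negative score means more quench and so TMEM16A activation or potentiation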
Target sequence (Q8BHY3 whole entry, looked up): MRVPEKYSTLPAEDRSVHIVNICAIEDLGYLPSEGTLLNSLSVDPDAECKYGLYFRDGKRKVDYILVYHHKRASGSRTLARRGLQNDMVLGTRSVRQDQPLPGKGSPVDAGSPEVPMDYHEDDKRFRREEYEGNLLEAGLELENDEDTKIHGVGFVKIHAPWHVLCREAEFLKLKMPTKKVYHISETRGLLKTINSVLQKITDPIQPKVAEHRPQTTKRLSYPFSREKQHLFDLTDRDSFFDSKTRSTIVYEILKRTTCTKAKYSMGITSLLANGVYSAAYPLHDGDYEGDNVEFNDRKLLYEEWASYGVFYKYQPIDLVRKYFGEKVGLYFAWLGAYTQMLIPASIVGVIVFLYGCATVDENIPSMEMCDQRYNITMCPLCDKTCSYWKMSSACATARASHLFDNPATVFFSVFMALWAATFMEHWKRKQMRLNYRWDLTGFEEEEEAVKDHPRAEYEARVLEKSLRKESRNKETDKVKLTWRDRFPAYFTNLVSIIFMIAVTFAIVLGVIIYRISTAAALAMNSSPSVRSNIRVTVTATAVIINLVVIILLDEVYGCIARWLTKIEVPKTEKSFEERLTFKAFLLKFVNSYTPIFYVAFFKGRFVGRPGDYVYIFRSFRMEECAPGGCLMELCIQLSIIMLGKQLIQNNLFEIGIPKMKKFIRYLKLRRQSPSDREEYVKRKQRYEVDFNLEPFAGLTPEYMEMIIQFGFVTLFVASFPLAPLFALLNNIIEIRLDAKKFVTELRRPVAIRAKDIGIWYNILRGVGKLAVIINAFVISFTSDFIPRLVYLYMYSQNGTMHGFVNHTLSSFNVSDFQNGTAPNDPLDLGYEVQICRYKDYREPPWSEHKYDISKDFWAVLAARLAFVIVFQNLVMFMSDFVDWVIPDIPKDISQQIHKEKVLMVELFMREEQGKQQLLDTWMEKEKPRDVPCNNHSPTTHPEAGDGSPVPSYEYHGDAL
Beta cell apopt: inhibitors of cytokine-induced beta cell apoptosis, primary screen, luminescence; INS-1E cytokine-induced death, ATP luminescence, 48 h; percent of positive-control rescue, neutral wells zero; protection from apoptosis, % (no concentration beside the values); 0.8% of 300,000 active; AID 435005, 2010;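 active = Every replicate reaches about 75%, or at least half do and their mean reaches it too, limit read from the data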;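 note: higher means more ATP so stronger rescue from cytokine killing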
MC4R ag barr: MC4R agonists recruiting beta-arrestin, primary screen, cell-based, luminescence, agonist arm of biased-ligand search. AID 540308, 2011. 0.98% of 360,000 active. activation, % at 8.9 µM. Melanocortin receptor 4 (Homo sapiens), P32245. U2OS MC4R beta-arrestin complementation; percent of melanotan II response, DMSO zero;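 active = activation above a per-plate cutoff, the mean activation of sample wells on that plate plus 3 SD, cut at about 8% in these data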
MC4R antagonist: MC4R antagonists of cAMP signaling, primary screen, cell-based, TR-FRET, antagonist arm of biased-ligand search | MC4R-expressing cells, MTII-stimulated cAMP, LANCE TR-FRET | inhibition, % at 6.5 µM | 0.48% of 360,000 active | AID 540295, 2011;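 active = inhibition above its plate's cutoff, the mean of tested wells on that plate plus 3 SD, cut at about 29% in these data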
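System – human MC4R-expressing U2OS cells · Also added – Melanotan II · Dosing – one concentration, 6.5 µM nominal · Timing – 30-min compound, 1-h challenge, 1-h detection, room temperature · Measured by – Eu-cAMP/anti-cAMP TR-FRET, emission 671 nm · Replicates – singlicate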
ANO1 block: TMEM16A chloride channel inhibitors, primary screen, cell-based, HTS. HEK293 TMEM16A/YFP iodide influx fluorescence, ionomycin. normalized B-score (activity score, 25-100; higher = stronger inhibition) at 10 µM. AID 588511, 2011. 1.2% of 310,000 active. Anoctamin-1 (Mus musculus), Q8BHY3;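 active = ratio plate-corrected score three or more library SD toward inhibition, starting fluorescence score within five deviations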;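 note: score derived from kinetic fluorescence span divided by baseline fluorescence per well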
cAMP nonselect: nonselective cAMP signaling inhibitors, parental cells, counter-screen for MC4R biased antagonist project, cell-based, TR-FRET, U2OS, forskolin, triplicate | shares compounds with MC4R antagonist | LANCE TR-FRET | inhibition, % at 6.5 µM | 26% of 1,600 active;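 active = mean inhibition over triplicates above the low-control well mean plus 3 SD, set per campaign, cut at about 13% in these data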;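 note: signal is single emission at 671 nm which falls as cellular cAMP rises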
MC4R cAMP antag: MC4R cAMP antagonists, retest, confirmation, cell-based, TR-FRET. shares compounds with MC4R antagonist. MC4R-expressing cells, MTII-stimulated cAMP. inhibition, % at 6.5 µM. 27% of 1,600 active. AID 602195, 2012; in the data active = inhibition above about 29%
Each line names hits and unclear results; the compound was inactive in the other large screens (follow-up assays come after a bar, where shown). An excerpt weighted towards active compounds, which were near 3.8% of everything screened.

CCOC(=O)C1=C(c2ccccc2)NC(=O)NC1c1ccc(OC)c(OC)c1 (stereo unspecified)	MC4R antagonist 33 | cAMP nonselect inactive | MC4R cAMP antag inactive
Cc1cccc(NC(=O)COc2coc(CN3CCc4ccccc4C3)cc2=O)c1	none (no result: Beta cell apopt)
Cc1ccc(C)c(NC(=O)CN(C)C(=O)c2ccccc2OCc2c(C)noc2C)c1	none (no result: ANO1 block)
CCC(C)Nc1nc(Cl)nc(N(C#N)CN2C(=O)c3ccccc3S2(=O)=O)n1 (stereo unspecified)	MC4R antagonist 47.6 | cAMP nonselect 22.8 | MC4R cAMP antag 39.8
Cc1ccc(O)c(C2=Nc3ccccc3N=C(c3ccco3)C2)c1	none
COc1ccc(Oc2c(Cl)cnn(-c3ccc(Cl)c(Cl)c3)c2=O)cc1	CSC inhib inconclusive
O=C(NCCCO)C(=O)NCc1ccccn1	MC4R antagonist 30 | cAMP nonselect inactive | MC4R cAMP antag inactive
O=C(COC(=O)C(Cc1ccccc1)NC(=O)c1cccs1)NCc1ccccc1 (stereo unspecified)	MC4R antagonist 30 (no result: ANO1 block) | cAMP nonselect inactive | MC4R cAMP antag inactive
Cc1ccc(CNc2ccccc2C(=O)O)s1	none
CCOC(=O)c1ccc(N=c2sc(C(=O)OC)cc(=O)n2Cc2ccco2)cc1	CSC inhib 92.4, MC4R antagonist 31.7 | cAMP nonselect inactive | MC4R cAMP antag 36.3
Cc1ccc([C@H]2C(C(=O)O)=CC[C@@H](c3ccc(C(C)C)cc3)N2S(=O)(=O)c2ccc(C)cc2)cc1	none (no result: ANO1 activ, ANO1 block)
COc1ccc(S(=O)(=O)N[C@@H](C)C(=O)OCC(=O)Nc2cc3oc4ccccc4c3cc2OC)cc1	MC4R antagonist 35.5 | cAMP nonselect 23.3 | MC4R cAMP antag 38.6
COC(=O)c1ccc(COc2ccccc2/C=C(\C#N)C(=O)Nc2ccccc2C)cc1	none (no result: CSC inhib)
CCCn1nc(NS(=O)(=O)c2cccc3nonc23)c2cc3cc(C)ccc3nc21	none
COc1ccc(C2=Nn3c(nnc3-c3ccccc3OC)SC2)cc1OCC1CC1	none (no result: CSC inhib, ANO1 block)
CC(NC(=O)COC(=O)CNS(=O)(=O)/C=C/c1ccccc1)c1ccccc1 (stereo unspecified)	MC4R antagonist 30 (no result: ANO1 block) | cAMP nonselect inactive | MC4R cAMP antag inactive
COc1cccc(C2=NCCc3cc4c(cc32)OCO4)c1OC	none
Fc1ccc2cnc(CCO[C@H]3CCCCO3)cc2c1	none (no result: ANO1 block)
CC1=C(/C=C/C(C)=C/C=C/C(C)=C\C(=O)O)C(C)(C)CCC1	none
CCN1C(=O)[C@H]2[C@@H](c3ccc(C(F)(F)F)cc3)N[C@]3(CCCN(Cc4ccc(C)cc4)C3=O)[C@H]2C1=O	none (no result: CSC inhib, ANO1 activ, Beta cell apopt, ANO1 block)
Cc1ccccc1-n1c(SCC(=O)Nc2c(C)cccc2C)nc(O)cc1=O	MC4R antagonist 34 | cAMP nonselect inactive | MC4R cAMP antag inactive
O=C(CNS(=O)(=O)c1ccc2ccccc2c1)OCC(=O)c1ccc(Br)s1	MC4R antagonist 46.9 (no result: Beta cell apopt) | cAMP nonselect 23.4 | MC4R cAMP antag 42.6
C=CCNC(=O)N1CCCC(C(=O)c2cccc(OC(C)C)c2)C1 (stereo unspecified)	none (no result: Beta cell apopt)
O=C(CSc1ccc([N+](=O)[O-])cc1)NNC(=O)c1ccccc1F	none
O=C1C(F)=CC(COC(c2ccccc2)(c2ccccc2)c2ccccc2)OC1n1cc(F)c(=O)[nH]c1=O (stereo unspecified)	ANO1 activ -13.5, MC4R antagonist 29.5 (no result: CSC inhib, Beta cell apopt, ANO1 block) | cAMP nonselect inactive | MC4R cAMP antag inactive
C[C@H]1CN([C@@H](C)CO)C(=O)c2cccc(NC(=O)Nc3ccc(C(F)(F)F)cc3)c2O[C@@H]1CN(C)Cc1ccc(Cl)c(Cl)c1	MC4R antagonist 41.4 (no result: CSC inhib, ANO1 block) | cAMP nonselect inactive | MC4R cAMP antag inactive
CCC(=O)Nc1ccc(C(=O)Cn2ncc(Cl)c(Cl)c2=O)cc1	CSC inhib inconclusive, MC4R antagonist 28.9 | cAMP nonselect 21.8 | MC4R cAMP antag inactive
CCN(C[C@H]1N[C@@](Cc2ccccc2)(C(=O)OC)[C@H]2C(=O)N(Cc3ccccc3)C(=O)[C@@H]12)S(=O)(=O)c1ccc(C(F)(F)F)cc1	MC4R antagonist 38 (no result: CSC inhib, ANO1 activ, Beta cell apopt, ANO1 block) | cAMP nonselect inactive | MC4R cAMP antag inactive
CN(C)S(=O)(=O)c1ccc(-c2csc(N/N=C/c3ccc(O)cc3)n2)cc1	CSC inhib 130, MC4R ag barr 9.8, MC4R antagonist 32 | cAMP nonselect inactive | MC4R cAMP antag 29
O=C(NC1CCN(CC(=O)N(c2ccccc2)c2ccccc2)CC1)c1ccc([N+](=O)[O-])cc1	none
O=C(CSCc1ccc(Cl)cc1Cl)Nc1ccccc1C(=O)Nc1ccc(C(=O)O)cc1	MC4R antagonist 29.9 | cAMP nonselect inactive | MC4R cAMP antag inactive
Cc1cc(=O)[nH]c(N/N=C/c2c(F)c(F)c(F)c(F)c2F)n1	MC4R antagonist 29 | cAMP nonselect 14 | MC4R cAMP antag inactive
CCOC(=O)c1c(-c2ccc(F)cc2)csc1NC(=O)CN1C(=O)NC2(CCCCC2C)C1=O (stereo unspecified)	MC4R antagonist 32 | cAMP nonselect inactive | MC4R cAMP antag inactive
COc1ccc(CCNC(=O)Cn2nnc(-c3cccc(OC)c3OC)n2)cc1OC	none
CN(CC(=O)NCCCc1ccccc1)Cc1ccc(Br)cc1	MC4R antagonist 30 | cAMP nonselect inactive | MC4R cAMP antag inactive
CCOC(=O)c1c(NC(=O)COc2cccc3c2CCN(C)C3=O)sc2c1CCC2	MC4R ag barr 8.7, MC4R antagonist 29.8 | cAMP nonselect inactive | MC4R cAMP antag 51.5
CNC(C)c1ccc(S(N)(=O)=O)cc1 (stereo unspecified)	MC4R antagonist 37.8 | cAMP nonselect inactive | MC4R cAMP antag inactive
O=C(/C=C/c1ccco1)Nc1cccc(S(=O)(=O)N2CCOCC2)c1	none
COc1c(Cl)cnn(-c2ccc(C)cc2)c1=O	MC4R antagonist 34 | cAMP nonselect inactive | MC4R cAMP antag inactive
C=CCn1c(Sc2ncc([N+](=O)[O-])s2)n[nH]c1=O	CSC inhib 106, MC4R antagonist 43 | cAMP nonselect 30 | MC4R cAMP antag 31
C[C@H](CO)N1C[C@H](C)[C@@H](CN(C)S(=O)(=O)c2cn(C)cn2)Oc2ccc(NC(=O)Cn3cnnn3)cc2C1=O	none (no result: ANO1 block)
COc1ccccc1CNCc1cc(OC)c(OC)c(OC)c1	MC4R antagonist 30.2 (no result: Beta cell apopt) | cAMP nonselect inactive | MC4R cAMP antag inactive

From PubChem BioAssay
